One data set concerns Plasma. Kind of data set: Stability in human plasma assessed as doxorubicin production at 50 uM incubated over 24 hrs by RP-HPLC. Format: ADME, cell-free. The essentials: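 Prodrug diluted to 50 µM final in undiluted plasma from healthy human donors, 37 °C for 24 h. Aliquots at 0.25, 1, 3, 8, 12 and 24 h were quenched with equal-volume ethanol and held at −20 °C overnight; protein was spun out. Supernatant run on RP-HPLC; percent prodrug and dox taken from relative 480 nm absorbance, counting all 480 nm species; triplicate.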

Data set [1] relates to MIA PaCa-2. Kind of data set: Cytotoxicity against human MIAPaCa2 cells incubated for 24 hrs measured after 5 days in presence of 0.2 U cathepsin B. It is filed as functional, cell-based. A digest of the protocol:
(§1)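 Cells seeded 1000/well, adhered overnight, then serum-free medium with or without plasmin, trypsin, cathepsin B or papain (0.2 U/well), aprotinin (5 µM) or protease inhibitor cocktail (1X). Prodrug 2000–1 nM final, 24 h; then complete medium up to 5 days or control 80% confluence. Formalin fixed, crystal violet, A582; % of control fit to variable-slope sigmoid for IC50.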

A short description of data set [2]: Cytotoxicity against human L3.6PL cells incubated for 24 hrs measured after 5 day. It is filed as functional, cell-based. The essentials: as §1
The nature of data set [3]: Cytotoxicity against human L3.3 cells incubated for 24 hrs measured after 5 days in presence of 0.2 U human plasmin. It is filed as functional, cell-based. A digest of the protocol:
as §1

The target of a further data set is T1, Papain (Carica papaya) (UniProt P00784).
T1 sequence (whole entry): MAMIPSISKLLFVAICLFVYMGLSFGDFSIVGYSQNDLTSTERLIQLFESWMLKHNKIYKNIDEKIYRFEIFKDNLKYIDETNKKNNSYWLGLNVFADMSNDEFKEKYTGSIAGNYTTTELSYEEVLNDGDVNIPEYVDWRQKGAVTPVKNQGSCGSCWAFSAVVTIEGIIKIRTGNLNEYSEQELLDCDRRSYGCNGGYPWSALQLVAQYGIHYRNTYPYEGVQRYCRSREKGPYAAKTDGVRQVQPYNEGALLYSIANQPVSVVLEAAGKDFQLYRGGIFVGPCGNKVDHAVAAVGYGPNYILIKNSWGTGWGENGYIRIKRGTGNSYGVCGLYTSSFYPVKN
Kind of data set: Activity of papaya papain assessed as compound hydrolysis measuring enzyme specific activity at 50 uM at pH 6.5 in PBS buffer containing 10 mM N-acetylcysteine by RP-HPLC. The essentials:
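50 µM prodrug incubated at 37 °C with enzyme: trypsin in PBS; papain diluted two-fold in PBS-NAC (PBS + 10 mM N-acetylcysteine), reacted in PBS-NAC pH 6.5. Aliquots quenched in equal volume ethanol, −20 °C ≥2 h, centrifuged; supernatant RP-HPLC at 480 nm for substrate loss and dox gain. Slope of linear fit gives activity; 1 U = 1 µM prodrug hydrolysed per min.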

For data set [4], the system named is MIA PaCa-2. Kind of data set: Drug uptake in human MIAPaCa2 cells increase in compound uptake-induced anthracycline fluorescence in absence of plasmin at 0.5 uM up to 5 hrs by flow cytometry relative to untreated control. Format: ADME, cell-based. Conditions: mia paca-2, 5 h. The essentials:
(§2)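 MCF-7 or MiaPaCa-2 plated 250,000/well, adhered overnight, switched to serum-free medium with 0.5 µM prodrug alone or plus 0.2 U human plasmin (final) for up to 5 h. Trypsinised cells read by flow cytometry (FL3) for anthracycline fluorescence; mean values expressed as fold over untreated cells.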

The subject of data set [5] is MCF7. Kind of data set: Cytotoxicity against human MCF7 cells incubated for 24 hrs measured after 5 days in presence of 0.2 U papain. It is filed as functional, cell-based. A digest of the protocol:
as §1

Data set [6] concerns MCF7. Kind of data set: Cytotoxicity against human MCF7 cells incubated for 24 hrs measured after 5 days in presence of 0.2 U trypsin. Format: functional, cell-based. A digest of the protocol:
as §1

Data set [7] deals with MCF7. Kind of data set: Cytotoxicity against human MCF7 cells incubated for 24 hrs measured after 5 days. It is filed as functional, cell-based. The essentials:
as §1

The test system of data set [8] is MCF7. Kind of data set: Drug uptake in human MCF7 cells increase in compound uptake-induced anthracycline fluorescence in absence of plasmin at 0.5 uM up to 5 hrs by flow cytometry relative to untreated control. Format: ADME, cell-based. Conditions: mcf7, 5 h. The essentials: as §2
On the technique in general: In flow cytometry, cells or beads pass a laser one at a time.

Data set [9] can be described thus: Cytotoxicity against human L3.6PL cells incubated for 24 hrs measured after 5 days in presence of 0.2 U human plasmin. Format: functional, cell-based. The essentials:
as §1

For data set [10], the system named is MCF7. Kind of data set: Cytotoxicity against human MCF7 cells incubated for 24 hrs measured after 5 days in presence of 0.2 U plasmin. Format: functional, cell-based. The essentials: as §1
The test system of a further data set is BXPC-3. Kind of data set: Cytotoxicity against human BxPC3 cells incubated for 24 hrs measured after 5 days. Format: functional, cell-based. The essentials: as §1

Broadly, the IC50 is the concentration that inhibits the measured activity by half.

For the compound `COc1cccc2c1C(=O)c1c(O)c3c(c(O)c1C2=O)C[C@@](O)(C(=O)CO)C[C@@H]3O[C@H]1C[C@H]2[C@H](OCN2C(=O)OCc2ccc(NC(=O)[C@H](CCCCN)NC(=O)[C@H](Cc3ccccc3)NC(=O)[C@@H](C)NC(=O)CNC(C)=O)cc2)[C@H](C)O1.O=P(O)(O)O`, the Stability entry in the data set on Plasma was “Stable”. For the same compound, the IC50 was 158 nM with MIA PaCa-2 [1]; 316 nM in data set [2]; 3.98 nM in data set [3]; 60.3 nM in the data set on MCF7 [5]; 31.6 nM in the data set with MCF7 [6]; 200 nM with MCF7 [7]. Also, the IC50 in [9] is 3.16 nM; with MCF7 [10] it was 26.9 nM; in the data set on BXPC-3 it was 1000 nM. In addition, the Activity on Papain (Carica papaya) is 890 U/mg. The “fold change (FC)” value in the data set on MIA PaCa-2 [4] and in the data set on MCF7 [8] was 2 in each case.
